The text below walks through data of ChEMBL document CHEMBL4028854, “Iminothioethers as Hydrogen Sulfide Donors: From the Gasotransmitter Release to the Vascular Effects” (J Med Chem, 2017).

Data set [1] has as its system Thoracic aorta. Kind of data set: Vasorelaxing effect in endothelium-denuded Wistar rat thoracic aorta ring assessed as reduction in KCl-induced contractile tone. It counts as functional, tissue-based.
The subject of data set [2] is Thoracic aorta. In words: Vasorelaxing effect in endothelium-denuded Wistar rat thoracic aorta ring assessed as reduction in KCl-induced contractile tone at 1 mM relative to KCl. It counts as functional.
Data set [3] in a line: Induction of intracellular cGMP level in sodium nitroprusside pretreated HSMC at 300 uM after 20 mins by ELISA (reference value: 0.446 +/- 0.005 pmol/ml). It counts as functional, Homo sapiens. A general note: In an ELISA, binding on a coated surface is turned into a signal by an enzyme label.
Another data set relates to Rattus norvegicus. Kind of data set: Antihypertensive activity in Wistar rat model of L-NAME-induced hypertension assessed as decrease in basal systolic blood pressure at 133 umol/kg, ip measured at 5 mins interval for 30 mins relative to control. The format is functional. The method in brief: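 Male 12-week-old normotensive Wistar rats (250 g), anaesthetized with sodium thiopental 60 mg/Kg. Tails warmed under an IR lamp for 15 min, and systolic pressure read by tail-cuff. Baseline taken, then L-NAME 100 mg/Kg i.p. given and pressure monitored 20 min. Test agent given i.p. in DMSO vehicle (0.33 ml/Kg). Read-outs taken every 5 min over 30 min and averaged, as % of the L-NAME-raised Psys. 6 rats/group.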

The nature of data set [4]: Drug metabolism in HSMC assessed as H2S release by measuring increase in fluorescence intensity at 1 mM after 1 hr by WSP1 dye based spectrofluorometric method relative to DADS. It counts as ADME, cell-based. The note with it: human, 1000 µM. The method in brief:
(§1)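 Human aortic smooth muscle cells were seeded on gelatin-coated slides (30000/well). After 24 h they were loaded with WSP-1 (100 µM) for 30 min, and the supernatant was replaced by compound in HEPES standard buffer (pH 7.4). Fluorescence (λ 465-515 nm) was followed for 1 h and expressed as fluorescence index. Reference donor was used at 300 µM. Data are mean ± SE.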

The subject of the next data set is Heart. In words: Protection against angiotensin2-induced reduction in coronary flow in Langendorff perfused Wistar rat heart assessed as increase in coronary flow at 300 uM after 20 mins relative to control. It counts as functional. The method in brief:
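Langendorff-perfused hearts were equilibrated for 20 min. Coronary spasm was induced with angiotensin II 0.1 µM, kept in the perfusate throughout. Compound (300 µM) or vehicle was then added to the perfusate for 20 min. Coronary flow was expressed as % of the mean of three basal readings. Hearts from 6-9 animals/group; mean ± SE.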

The test system of data set [5] is HSMC. In words: Induction of intracellular cGMP level in HSMC at 300 uM after 20 mins by ELISA. It counts as functional, cell-based. The following applies: Homo sapiens.
The nature of data set [6]: Cytotoxicity in HSMC assessed as cell damage at 300 uM by propidium iodide staining based fluorescence microscopic method. The note with it: human. The procedure, abridged: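 WSP-1-loaded human aortic smooth muscle cells were incubated with compound for 1 h. Cells were then washed, fixed in Bouin solution for 10 min, and washed twice. Nuclei were stained with propidium iodide, and slides were examined by fluorescence microscopy.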

Data set [7] can be described thus: Induction of membrane hyperpolarization in HSMC at 1 mM measured every 2.5 mins for 40 mins by DiBac4(3) dye based spectrofluorometric method relative to NS1619. The format is functional, Homo sapiens. The procedure, abridged: (§2)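 Human aortic smooth muscle cells were grown in Medium 231 with SMGS at 37 °C, 5% CO2, and seeded at 72×10^3/well on gelatin 24 h before use. Cells were loaded 1 h with DiBac4(3) 2.5 µM in HEPES buffer, pH 7.4, at room temperature. Fluorescence (ex 488/em 520 nm) was read every 2.5 min for 40 min. (Ft-F0)/F0 was calculated, and AUC expressed as % of the NS1619 10 µM response. Six experiments ×6 replicates.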

Data set [8] relates to HSMC. Kind of data set: Induction of membrane hyperpolarization in HSMC measured every 2.5 mins for 40 mins by DiBac4(3) dye based spectrofluorometric method. The format is functional, cell-based. The note with it: Homo sapiens. The method in brief: as §2
The nature of data set [9]: Drug metabolism in HSMC assessed as H2S release at 1 mM by WSP1 dye based spectrofluorometric method. It counts as ADME, cell-based. The note with it: human, 1000 µM, TDE = time-dependent effect. The method in brief: as §1
Data set [10] is described as follows: Drug metabolism in HSMC assessed as H2S release at 300 uM by WSP1 dye based spectrofluorometric method. The format is ADME, cell-based. The note with it: human. The method in brief: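 HASMCs seeded at 30000/well on gelatine-coated culture slides; after 24 h, loaded with 100 µM WSP-1 for 30 min. Dye solution replaced by compound in HEPES-buffered saline, pH 7.4, without added thiols. H2S-evoked fluorescence (λ 465–515 nm) was read by spectrofluorometer over 1 h and expressed as fluorescence index.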

A short description of data set [11]: Drug metabolism in HSMC assessed as H2S release at 300 uM by WSP1/propidium iodide staining based fluorescence microscopic method. It counts as ADME, cell-based. The following applies: human. The method in brief:
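HASMCs on gelatine-coated culture slides were loaded with 100 µM WSP-1 for 30 min, then incubated with compound in HEPES-buffered saline for 1 h. Cells were washed, fixed in Bouin solution for 10 min, washed twice and counterstained with propidium iodide for nuclei. Green WSP-1 fluorescence was examined by fluorescence microscopy.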

Data set [12] relates to HSMC. In words: Induction of membrane hyperpolarization in HSMC at 10 uM measured every 2.5 mins for 40 mins by DiBac4(3) dye based spectrofluorometric method. The format is functional, cell-based. The following applies: Homo sapiens. The method in brief: as §2

Structures are written as SMILES. pIC50: −log10 of the molar value. Active and inactive are the calls of the source. No cut-off for these calls is given here. A value given as a limit tells only on which side of the number the result lay.

On to `N=C(SCc1ccccc1)c1ccccc1`, for which the pIC50 (usually the IC50 on a negative log10 scale, so that one unit is a factor of ten) in the data set with Thoracic aorta [1] was 3.37. Also, in the data set on Thoracic aorta [2], the maximal response (Emax) – broadly, the greatest response seen or fitted, relative to the assay's reference – at 1000 µM was found to be 86.5%.
In the case of `N=C(Sc1ccccc1)c1cccs1`, the Activity in data set [3] was 0.667 pmol/mL; in [6], “Toxic”; in data set [7], 36%; in the data set with HSMC [8] it was “Dose-dependent effect”. For the same compound, the outcome in the data set with Rattus norvegicus, in the data set with Heart and in the data set with HSMC [5] was inactive. The “fold change (FC)” value in data set [4] was found to be 50. Further, the pIC50 in the data set on Thoracic aorta [1] is 3.20. Besides, the Emax at 1000 µM in the data set on Thoracic aorta [2] was determined as 99.7%. Further, in data set [9], the Drug metabolism result is on record as “Tde”.
On to `COc1ccc(C(=S)NCc2ccccc2)cc1`, for which the pIC50 in the data set with Thoracic aorta [1] is 3.89. In the data set on Thoracic aorta [2], the Emax at 1000 µM amounted to 96.8%.
For `N=C(SCc1ccccc1)c1cccs1`, in that order: 3.58 and 89.9%.
As to `N=C(SCc1ccc2ccccc2c1)c1cccs1`, the Emax at 1000 µM in the data set with Thoracic aorta [2] stood at 20.4%.
For the compound `C=CCSSCC=C` [DIALLYLDISULFIDE], the Activity with Rattus norvegicus was found to be 39%. Further, the Drug metabolism entry in data set [10] and in data set [11] was “Metabolite_Detected” each time. Moreover, in the data set with Thoracic aorta [2], the maximal response (Emax) at 1000 µM came out at 41.7%.
As for `N=C(SCc1ccccc1)c1ccc(O)cc1`, the pIC50 in the data set with Thoracic aorta [1] is 3.31. For the same compound, the Emax at 1000 µM in the data set with Thoracic aorta [2] was determined as 82.1%.
Consider `O=c1[nH]c2cc(C(F)(F)F)ccc2n1-c1cc(C(F)(F)F)ccc1O`, for which the outcome in the data set on HSMC [12] was Active.
Turning to `COc1ccc(C(=N)SCc2ccccc2)cc1`, the Activity in data set [3] is 0.489 pmol/mL; in the data set on Rattus norvegicus it was 36%; in the data set on Heart, “<=165%”; in data set [7], 149%; in the data set on HSMC [8], “Dose-dependent effect”. Moreover, the pIC50 in the data set with Thoracic aorta [1] was 3.59. Besides, in the data set on HSMC [5], the result was inactive. In addition, the values for the Drug metabolism result in [11] and in data set [9] were “Metabolite_Detected” and “Tde”, respectively. For the same compound, in the data set with Thoracic aorta [2], the Emax at 1000 µM was determined as 89.9%.
In the case of `S=C(NCc1ccccc1)c1ccccc1`, in the data set with Thoracic aorta [1], the pIC50 was 3.79. In addition, in the data set with Thoracic aorta [2], the maximal response (Emax) at 1000 µM amounted to 92.7%.
The like results for `Oc1ccc(C(=S)NCc2ccccc2)cc1` were, in that order, 3.46 and 88.2%.
Turning to `S=C(NCc1ccccc1)c1cccs1`, the pIC50 with Thoracic aorta [1] is 3.62. For the same compound, the Emax at 1000 µM with Thoracic aorta [2] stood at 91.7%.
